The test system of data set [1] is HFL1. Put plainly: Antifibrotic activity in HFL1 cells assessed as inhibition of cell viability after 48 hrs by sulforhodamine B assay. The data set is classed as functional, cell-based. Particulars: Homo sapiens, HFL1, 48 h. In a few lines:
(§1)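 HFL-1 human fetal lung fibroblasts (DMEM, 10% FCS, passages 14–18) seeded at 8000 cells/well, attached overnight, then exposed to a range of concentrations for 48 h in triplicate. Cells were fixed with TCA and stained with 0.4% SRB, bound dye was solubilized in Tris, and OD was read at 570 nm relative to control.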
(In general: The SRB assay estimates cell density from bound dye.)

The subject of data set [2] is HFL1. Put plainly: Antifibrotic activity in HFL1 cells assessed as inhibition of cell viability at >1 uM after 48 hrs by sulforhodamine B assay relative to control. The format is functional. Particulars: Homo sapiens, HFL1, 48 h. A digest of the protocol: as §1
Data set [3] has as its system HFL1. Put plainly: Antifibrotic activity in HFL1 cells assessed as reduction in cell proliferation after 150 hrs by xCelligence analysis. Conditions: Homo sapiens.
Data set [4] in a line: Antioxidant activity assessed as inhibition of superoxide anion generation measured for 3 mins by nitro blue tetrazolium assay. The data set is classed as physicochemical. Conditions: for Emax: 0.05 h. A digest of the protocol: (§2)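 Cell-free superoxide generated by xanthine (1 mM) and xanthine oxidase (0.11 U/mL), with NBT (50 µM) as detector. Compounds in DMSO were tested up to 10 µM, with DMSO held at 0.1%. NBT reduction rate (dA560/dt) was read spectrophotometrically over 3 min from the linear part.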

The test system of data set [5] is HFL1. Nature of the data set: Antifibrotic activity in HFL1 cells assessed as reduction in cell proliferation at 0.1 to 1 uM after 150 hrs by xCelligence analysis. The data set is classed as functional, cell-based. Particulars: Homo sapiens. In a few lines: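 HFL-1 cells were seeded at 20,000/well and monitored by real-time impedance (xCelligence). Compound or DMSO vehicle was added at ~30 h, once attachment was maximal, and cells were followed for another 150 h. P150 was taken as the signal difference between 30 h and 180 h; Pdot was the maximum slope of the curve.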

In data set [6] the test system is NCI-H460. Nature of the data set: Cytotoxicity against human NCI-H460 cells assessed as cell growth at 10^-4 M after 48 hrs by sulforhodamine B assay relative to control. The format is functional. Conditions: NCI-H460, 48 h, read-out: Activity. In a few lines: (§3)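 Cells were inoculated and preincubated 24–48 h, then exposed to a single dose of 10^-4 M for 48 h. SRB protein staining was the endpoint, and growth percent was calculated versus untreated controls.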

Data set [7] concerns MCF7. Put plainly: Cytotoxicity against human MCF7 cells assessed as cell growth at 10^-4 M after 48 hrs by sulforhodamine B assay relative to control. Particulars: MCF7, 48 h, read-out: Activity. The data set is classed as functional. A digest of the protocol:
as §3

Data set [8] is described as follows: Cytotoxicity against human SF268 cells assessed as cell growth at 10^-4 M after 48 hrs by sulforhodamine B assay relative to control. The format is functional. Conditions: SF-268, 48 h, read-out: Activity. In a few lines: as §3
A short description of data set [9]: Growth inhibition of human NCI60 cells after 48 hrs by sulforhodamine B assay. The data set is classed as functional. Conditions: NCI60, 48 h. A digest of the protocol:
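NCI ~60-cell-line panel with five 10-fold dilutions (10^-4 to 10^-8 M) and 48 h continuous exposure, using an SRB endpoint. Percentage growth was derived from time-zero, control and treated absorbances. Values are expressed as > or < when outside the tested range.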

Data set [10] in a line: Antioxidant activity assessed as inhibition of superoxide anion generation upto 10 uM measured for 3 mins by nitro blue tetrazolium assay. The data set is classed as physicochemical. Conditions: 0.05 h. A digest of the protocol:
as §2

The term IC50 denotes the point on the concentration scale where inhibition reaches its midpoint. Usually GI50 stands for the concentration giving 50% growth inhibition. The low end stands for greater sensitivity of the cells, the high end for lower sensitivity of the cells.

Active and inactive are the calls of the source. No cut-off for these calls is given here.

As for `O=C1N=C(Nc2ccc(O)cc2)S/C1=C\c1ccc(Cl)cc1`, the IC50 in data set [1] was determined as 20 nM. Also, the Emax in data set [2] is 46.1%. In addition, the Activity entry in data set [3] was “Dose-dependent effect”.

Take `C=CCN1C(=O)/C(=C2/C(=O)Nc3ccccc32)S/C1=N\c1nccs1`: the IC50 was determined as 1320 nM in data set [4] and 90 nM in data set [1]. Also, the Emax in data set [4] is 86.5%; in [2] it was 65.9%. The outcome in data set [5] was Active. The results for the growth at 100 µM in [6], in data set [7] and in data set [8] were 49%, 76% and 82%, respectively.

As for `O=C1N=C(Nc2ccc(O)cc2)S/C1=C1\C(=O)Nc2ccccc21`, the growth at 100 µM in data set [6] was 96%; in data set [7] it was 108%; in data set [8] it was 118%.

`O=C1N=C(Nc2nccs2)S/C1=C1\C(=O)Nc2ccc(Br)cc21`: in [4], the IC50 amounted to 380 nM and the Emax is recorded as 67.4%. In data set [9], growth was halved (GI50) at 95500 nM. Further, the CC50 in data set [9] (read-out: pLC50 (the source's name) (converted)) is 100000 nM. Also, the TGI in data set [9] (read-out: pTGI (converted)) is 100000 nM.

For `COc1ccccc1NC(=O)CSc1nnc(/N=C2\NC(=O)CS2)s1`, the outcome in [5] was Active. In addition, the “inhibition (INH)” value in data set [10] is “Not Active”. The IC50 in [1] was 400 nM. In addition, the Emax in data set [2] worked out at 75%.

In the case of `CN(C1=NC(=O)/C(=C/C(Cl)=C/c2ccc([N+](=O)[O-])cc2)S1)c1ccc(O)cc1`, in [4], the IC50 was 960 nM and the Emax is 47.4%.

Regarding `CCC1S/C(=N\N=C/c2cccnc2)N(Cc2ccco2)C1=O` (mixture of isomers), the IC50 in data set [1] turned out to be 210 nM. In data set [2], the Emax stood at 44.7%.

`COc1ccc(/C=C2\SC(Nc3nnc(SCC(=O)Nc4ccc(Cl)cc4)s3)=NC2=O)cc1`: the IC50 in [4] came to 810 nM; in [1] it was 160 nM. The Emax in [4] was 86.4%; in data set [2] it was 53.8%.

With `CC(/C=N/N=C1\SC(CC(=O)Nc2cccc(C(F)(F)F)c2)C(=O)N1Cc1ccco1)=C\c1ccccc1` (mixture of isomers), the IC50 in data set [1] is 30 nM. In addition, the Emax in data set [2] was determined as 44.3%. The Activity entry in data set [3] is “Dose-dependent effect”.

For `O=C(CC1SC(=Nc2cccc(O)c2)NC1=O)Nc1ccc(Br)cc1` (racemic), the “inhibition (INH)” value in data set [10] is “Not Active”. Besides, the IC50 in data set [1] was 160 nM. Further, the Emax in data set [2] came out at 77.6%.

In the case of `CC1S/C(=N/N=C/c2cccnc2)NC1=O` (racemic), the figures for the IC50 in [4] and in [1] were 1960 nM and 830 nM, respectively. Moreover, the values for the Emax in [4] and in [2] were 35.8% and 84.6%, respectively.

Consider `CCOc1cc(/C=C2\SC(Nc3nc4ccc(C)cc4s3)=NC2=O)ccc1O`, for which the results for the IC50 in data set [4] and in data set [1] were 6800 nM and 10 nM, respectively. The figures for the Emax in data set [4] and in [2] were 38.7% and 48.1%, respectively.

As to `O=C1CS/C(=N\N=C/c2cccnc2)N1Cc1ccco1`, in data set [1], the IC50 was 500 nM. In data set [2], the Emax stood at 69.4%.

For the compound `O=C1CS/C(=N/N=C/c2cccnc2)N1`, the IC50 in data set [1] stood at 810 nM. The Emax in data set [2] was found to be 92.1%.

Regarding `COc1ccccc1NC(=O)CSc1nnc(NC2=NC(=O)/C(=C/c3ccc(Cl)cc3)S2)s1`, the IC50 in [1] worked out at 40 nM. Moreover, the Emax in data set [2] came out at 17.4%.

In the case of `Cc1cc(O)c(C(C)C)cc1NC1=NC(=O)S/C1=C\c1ccc(Cl)cc1`, the half-inhibitory concentration (IC50) in data set [1] amounted to 30 nM. Also, in data set [2], the Emax was 75.5%.

With `O=C1N=C(Nc2ccc(O)cc2)S/C1=C\C=C/c1ccccc1`, the growth at 100 µM is 140% in data set [6], 124% in data set [7] and 103% in data set [8].

As for `Cc1ccc2c(c1)/C(=C1/SC(N(C)c3ccc(O)cc3)=NC1=O)C(=O)N2`, the IC50 in data set [1] was determined as 70 nM. The Emax in data set [2] came out at 31.3%. Also, the growth at 100 µM stood at 95% in data set [6], 89% in data set [7] and 74% in data set [8].

With `O=C(CC1SC(Nc2ccc(O)cc2)=NC1=O)c1ccc(F)cc1` (racemic), the IC50 in [1] stood at 190 nM. Besides, the Emax in [2] amounted to 54.2%. Moreover, the growth at 100 µM in [6] was determined as 62%; in data set [7] it was 66%; in data set [8], 53%.

The values above are taken from ChEMBL document CHEMBL3779799, “Antifibrotic and anticancer action of 5-ene amino/iminothiazolidinones” (Eur J Med Chem, 2016).
